ChEMBL document CHEMBL3992547, “Antimicrobial activity of rhodanine-3-acetic acid derivatives” (Bioorg Med Chem, 2017)
Converted amounts (≈) assume the structure as drawn. The source made the active and inactive calls. No cut-off for these calls is given here.

What was measured:
[1] = tested on: Mycobacterium tuberculosis; assay: Antimycobacterial activity against Mycobacterium tuberculosis H37Rv 331/88 measured after 14 days by micromethod; assay type: functional; conditions: H37Rv 331/88, 336 h
[2] = tested on: Mycobacterium tuberculosis; assay: Antimycobacterial activity against Mycobacterium tuberculosis H37Rv 331/88 measured after 21 days by micromethod; assay type: functional; conditions: H37Rv 331/88, 504 h
Mycobacterium avium [3] = assay: Antimycobacterial activity against Mycobacterium avium 330/88 measured after 14 days by micromethod; assay type: functional; conditions: 330/88, 336 h
Mycobacterium avium [4] = assay: Antimycobacterial activity against Mycobacterium avium 330/88 measured after 21 days by micromethod; assay type: functional; conditions: 330/88, 504 h
Mycobacterium kansasii [5] = assay: Antimycobacterial activity against Mycobacterium kansasii isolate 235/80 after 7 days by micromethod; assay type: functional; conditions: isolate 235/80, 168 h
Mycobacterium kansasii [6] = assay: Antimycobacterial activity against Mycobacterium kansasii isolate 235/80 after 14 days by micromethod; assay type: functional; conditions: isolate 235/80, 336 h
Mycobacterium kansasii [7] = assay: Antimycobacterial activity against Mycobacterium kansasii isolate 235/80 after 21 days by micromethod; assay type: functional; conditions: isolate 235/80, 504 h
Mycobacterium kansasii [8] = assay: Antimycobacterial activity against Mycobacterium kansasii isolate 6509/96 after 7 days by micromethod; assay type: functional; conditions: isolate 6509/96, 168 h
Mycobacterium kansasii [9] = assay: Antimycobacterial activity against Mycobacterium kansasii isolate 6509/96 after 14 days by micromethod; assay type: functional; conditions: isolate 6509/96, 336 h
Mycobacterium kansasii [10] = assay: Antimycobacterial activity against Mycobacterium kansasii isolate 6509/96 after 21 days by micromethod; assay type: functional; conditions: isolate 6509/96, 504 h
[11] = Solubility of the compound in Sula's semisynthetic medium up to 1 mM; assay type: physicochemical
Klebsiella pneumoniae [12] = assay: Antibacterial activity against Klebsiella pneumoniae D 11750/08 up to 500 uM incubated for 24 to 48 hrs under dark condition by microdilution broth assay; assay type: functional
Procedure, shortened: (§1)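 Broth microdilution per M07-A07, modified, in Mueller-Hinton broth adjusted to pH 7.4 (±0.2). Inoculum is prepared in sterile water to McFarland 0.5 (1.5 × 10⁸ CFU/mL). Plates are incubated in the dark at 35 °C in humid air. MIC is read after 24 and 48 h as at least 95% growth reduction versus control (IC₉₅).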

Klebsiella pneumoniae [13] = assay: Antibacterial activity against ESBL positive Klebsiella pneumoniae J 14368/08 up to 500 uM incubated for 24 to 48 hrs under dark condition by microdilution broth assay; assay type: functional; procedure, shortened: as §1
Pseudomonas aeruginosa = assay: Antibacterial activity against Pseudomonas aeruginosa CCM 1961 up to 500 uM incubated for 24 to 48 hrs under dark condition by microdilution broth assay; assay type: functional; procedure, shortened: as §1
Candida albicans [14] = assay: Antifungal activity against Candida albicans ATCC 44859 after 24 hrs by microdilution broth assay; assay type: functional; conditions: ATCC 44859, 24 h
Procedure, shortened: (§2)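 Broth microdilution per CLSI M27-A3 and M38-A2 in RPMI 1640 with glutamine, buffered to pH 7.0 with MOPS. Compounds are diluted in DMSO. Final inoculum is 5 × 10³ CFU/mL for yeasts and 0.5–5 × 10⁴ CFU/mL for moulds. Plates are incubated in the dark at 35 °C in humid air and read visually and/or at 540 nm after 24 and 48 h. MIC is ≥80% growth reduction (IC₈₀) for yeasts and ≥50% (IC₅₀) for filamentous fungi.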

Candida albicans [15] = assay: Antifungal activity against Candida albicans ATCC 44859 after 48 hrs by microdilution broth assay; assay type: functional; conditions: ATCC 44859, 48 h; procedure, shortened: as §2
Candida tropicalis [16] = assay: Antifungal activity against Candida tropicalis 156 after 24 hrs by microdilution broth assay; assay type: functional; conditions: Candida tropicalis, 156, 24 h; procedure, shortened: as §2
Candida tropicalis [17] = assay: Antifungal activity against Candida tropicalis 156 after 48 hrs by microdilution broth assay; assay type: functional; conditions: Candida tropicalis, 156, 48 h; procedure, shortened: as §2
Nakaseomyces glabratus [18] = assay: Antifungal activity against Candida glabrata 20/I after 24 hrs by microdilution broth assay; assay type: functional; procedure, shortened: as §2
Nakaseomyces glabratus [19] = assay: Antifungal activity against Candida glabrata 20/I after 48 hrs by microdilution broth assay; assay type: functional; procedure, shortened: as §2
Trichosporon asahii [20] = assay: Antifungal activity against Trichosporon asahii 1188 after 24 hrs by microdilution broth assay; assay type: functional; conditions: Trichosporon asahii, 1188, 24 h; procedure, shortened: as §2
Trichosporon asahii [21] = assay: Antifungal activity against Trichosporon asahii 1188 after 48 hrs by microdilution broth assay; assay type: functional; conditions: Trichosporon asahii, 1188, 48 h; procedure, shortened: as §2
Aspergillus fumigatus [22] = assay: Antifungal activity against Aspergillus fumigatus 231 after 24 hrs by microdilution broth assay; assay type: functional; conditions: Aspergillus fumigatus, 231, 24 h; procedure, shortened: as §2
Aspergillus fumigatus [23] = assay: Antifungal activity against Aspergillus fumigatus 231 after 48 hrs by microdilution broth assay; assay type: functional; conditions: Aspergillus fumigatus, 231, 48 h; procedure, shortened: as §2
[24] = tested on: Trichophyton mentagrophytes; assay: Antifungal activity against Trichophyton mentagrophytes 445 after 72 hrs by microdilution broth assay; assay type: functional; conditions: Trichophyton mentagrophytes, 445, 72 h
Procedure, shortened: (§3)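 Broth microdilution per CLSI M38-A2 in RPMI 1640 with glutamine, buffered to pH 7.0 with MOPS, with DMSO as diluent. Final inoculum is 0.5–5 × 10⁴ CFU/mL. Plates are incubated in the dark at 35 °C in humid air and read visually and/or at 540 nm after 72 and 120 h. MIC is at least 50% growth reduction versus control.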

[25] = tested on: Trichophyton mentagrophytes; assay: Antifungal activity against Trichophyton mentagrophytes 445 after 120 hrs by microdilution broth assay; assay type: functional; conditions: Trichophyton mentagrophytes, 445, 120 h; procedure, shortened: as §3
Pichia kudriavzevii = assay: Antifungal activity against Candida krusei E28 after 24 to 48 hrs hrs by microdilution broth assay; assay type: functional; procedure, shortened: as §2
Lichtheimia corymbifera = assay: Antifungal activity against Absidia corymbifera 272 after 24 to 48 hrs hrs by microdilution broth assay; assay type: functional; procedure, shortened: as §2

Row | SMILES | MIC [1] | MIC [2] | MIC (Mycobacterium avium [3]) | MIC (Mycobacterium avium [4]) | MIC (Mycobacterium kansasii [5]) | MIC (Mycobacterium kansasii [6]) | MIC (Mycobacterium kansasii [7]) | MIC (Mycobacterium kansasii [8]) | MIC (Mycobacterium kansasii [9]) | MIC (Mycobacterium kansasii [10]) | solubility [11] | Activity (Klebsiella pneumoniae [12]) | Activity (Klebsiella pneumoniae [13]) | Activity (Pseudomonas aeruginosa) | MIC80 (Candida albicans [14]) | MIC80 (Candida albicans [15]) | MIC80 (Candida tropicalis [16]) | MIC80 (Candida tropicalis [17]) | MIC80 (Nakaseomyces glabratus [18]) | MIC80 (Nakaseomyces glabratus [19]) | further results
1 | O=C(CN1C(=O)CSC1=S)Oc1ccc(Cl)cc1 | 250 µM (≈ 75.4 µg/mL) | 500 µM (≈ 151 µg/mL) | 1000 µM (≈ 302 µg/mL) | 1000 µM (≈ 302 µg/mL) | 250 µM (≈ 75.4 µg/mL) | 500 µM (≈ 151 µg/mL) | 1000 µM (≈ 302 µg/mL) | 250 µM (≈ 75.4 µg/mL) | 500 µM (≈ 151 µg/mL) | 500 µM (≈ 151 µg/mL) | Soluble | inactive | inactive | inactive | > 500 µM | > 500 µM | > 500 µM | > 500 µM | > 500 µM | > 500 µM | MIC80 (Trichosporon asahii [20]): > 500 µM; MIC80 (Trichosporon asahii [21]): > 500 µM; MIC50 (Aspergillus fumigatus [22]): > 500 µM; MIC50 (Aspergillus fumigatus [23]): > 500 µM; MIC50 [24]: 500 µM (≈ 151 µg/mL); MIC50 [25]: 500 µM (≈ 151 µg/mL); Activity (Pichia kudriavzevii): inactive; Activity (Lichtheimia corymbifera): inactive
2 | O=C(O)CN1C(=O)/C(=C/c2ccccn2)SC1=S | 250 µM (≈ 70.1 µg/mL) | 500 µM (≈ 140 µg/mL) | 1000 µM (≈ 280 µg/mL) | 1000 µM (≈ 280 µg/mL) | 500 µM (≈ 140 µg/mL) | 1000 µM (≈ 280 µg/mL) | 1000 µM (≈ 280 µg/mL) | 500 µM (≈ 140 µg/mL) | 500 µM (≈ 140 µg/mL) | 1000 µM (≈ 280 µg/mL) | Soluble | inactive | inactive | inactive | ≥ 0.98 µM | ≥ 0.98 µM | ≥ 0.98 µM | ≥ 0.98 µM | ≥ 0.98 µM | ≥ 0.98 µM | MIC80 (Trichosporon asahii [20]): ≥ 0.98 µM; MIC80 (Trichosporon asahii [21]): ≥ 0.98 µM; MIC50 (Aspergillus fumigatus [22]): ≥ 0.98 µM; MIC50 (Aspergillus fumigatus [23]): ≥ 0.98 µM; MIC50 [24]: ≥ 0.98 µM; MIC50 [25]: ≥ 0.98 µM; Activity (Pichia kudriavzevii): inactive; Activity (Lichtheimia corymbifera): inactive
